ChEMBL document CHEMBL1949512, “RO4383596, an orally active KDR, FGFR, and PDGFR inhibitor: synthesis and biological evaluation” (Bioorg Med Chem, 2005)

Assays:
[1] = biological target: T1, Vascular endothelial growth factor receptor 2 (Homo sapiens, UniProt P35968); assay: Inhibition of KDR autophosphorylation in HUVEC by Western blot analysis
Outline: (§1)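 HUVECs at passages 2–4 were grown to 70% confluency and serum-starved 18 h in EBM-2 with 1.0% HI-FBS. Compound was added 1 h before 50 ng/mL rhVEGF. Cells were lysed on ice 5 min after stimulation and lysates immunoblotted, with actin used to normalize loading.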

[2] = biological target: T1, Vascular endothelial growth factor receptor 2; assay: Inhibition of KDR in HUVEC assessed as ERK1/2 phosphorylation by Western blot analysis; outline: as §1
[3] = biological target: T1, Vascular endothelial growth factor receptor 2; assay: Inhibition of KDR in HUVEC assessed as AKT phosphorylation by Western blot analysis; outline: as §1
[4] = biological target: T1, Vascular endothelial growth factor receptor 2; assay: Inhibition of human recombinant EE-tagged intracellular domain of KDR using biotin-EEEEYFELVAKKKK as substrate by HTRF assay
[5] = biological target: Fibroblast growth factor receptor (Homo sapiens, UniProt P22607+P11362+P22455+P21802); assay: Inhibition of human recombinant GST-tagged intracellular domain of FGFR using biotin-EEEEYFELV as substrate by HTRF assay
[6] = biological target: Platelet-derived growth factor receptor (Homo sapiens, UniProt P09619+P16234); assay: Inhibition of human recombinant His-tagged intracellular domain of PDGFR using biotin-EEEEYFELV as substrate by HTRF assay
[7] = biological target: Epidermal growth factor receptor (Homo sapiens, UniProt P00533); assay: Inhibition of human recombinant His-tagged intracellular domain of EGFR using biotin-EEEEYFELV as substrate by HTRF assay
Epidermal growth factor receptor, sequence (P00533 whole entry, the tested form may be a part): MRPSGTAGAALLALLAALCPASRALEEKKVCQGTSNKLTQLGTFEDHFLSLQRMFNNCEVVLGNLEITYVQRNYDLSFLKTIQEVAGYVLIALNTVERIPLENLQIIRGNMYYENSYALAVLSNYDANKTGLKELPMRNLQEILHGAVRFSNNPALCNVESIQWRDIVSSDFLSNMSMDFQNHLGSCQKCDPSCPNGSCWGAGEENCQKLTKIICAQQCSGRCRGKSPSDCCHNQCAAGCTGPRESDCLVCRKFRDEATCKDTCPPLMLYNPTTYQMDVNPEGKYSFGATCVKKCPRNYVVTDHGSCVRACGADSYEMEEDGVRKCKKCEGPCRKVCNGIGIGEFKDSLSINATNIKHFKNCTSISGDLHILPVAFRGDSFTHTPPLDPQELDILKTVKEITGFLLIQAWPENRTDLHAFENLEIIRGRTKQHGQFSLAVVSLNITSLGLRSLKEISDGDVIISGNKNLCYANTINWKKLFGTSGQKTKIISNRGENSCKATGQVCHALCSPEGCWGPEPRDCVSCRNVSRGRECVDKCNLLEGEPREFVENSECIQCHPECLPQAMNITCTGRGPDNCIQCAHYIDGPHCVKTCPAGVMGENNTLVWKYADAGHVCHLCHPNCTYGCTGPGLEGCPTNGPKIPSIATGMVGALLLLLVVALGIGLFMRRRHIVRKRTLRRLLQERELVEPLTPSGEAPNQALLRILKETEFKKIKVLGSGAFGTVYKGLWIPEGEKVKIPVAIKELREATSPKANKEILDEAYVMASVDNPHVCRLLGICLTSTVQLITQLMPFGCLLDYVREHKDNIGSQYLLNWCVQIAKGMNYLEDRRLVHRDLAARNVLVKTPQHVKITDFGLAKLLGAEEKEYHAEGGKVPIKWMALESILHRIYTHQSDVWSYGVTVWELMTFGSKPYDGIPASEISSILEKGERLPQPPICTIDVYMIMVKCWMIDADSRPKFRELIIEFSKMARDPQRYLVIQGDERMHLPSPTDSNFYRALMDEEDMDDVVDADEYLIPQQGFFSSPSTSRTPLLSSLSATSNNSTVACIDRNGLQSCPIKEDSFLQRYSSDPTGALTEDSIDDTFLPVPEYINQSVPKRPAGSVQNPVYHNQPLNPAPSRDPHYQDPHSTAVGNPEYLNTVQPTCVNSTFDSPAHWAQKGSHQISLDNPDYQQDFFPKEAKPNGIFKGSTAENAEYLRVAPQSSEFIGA

T1 sequence (P35968 whole entry): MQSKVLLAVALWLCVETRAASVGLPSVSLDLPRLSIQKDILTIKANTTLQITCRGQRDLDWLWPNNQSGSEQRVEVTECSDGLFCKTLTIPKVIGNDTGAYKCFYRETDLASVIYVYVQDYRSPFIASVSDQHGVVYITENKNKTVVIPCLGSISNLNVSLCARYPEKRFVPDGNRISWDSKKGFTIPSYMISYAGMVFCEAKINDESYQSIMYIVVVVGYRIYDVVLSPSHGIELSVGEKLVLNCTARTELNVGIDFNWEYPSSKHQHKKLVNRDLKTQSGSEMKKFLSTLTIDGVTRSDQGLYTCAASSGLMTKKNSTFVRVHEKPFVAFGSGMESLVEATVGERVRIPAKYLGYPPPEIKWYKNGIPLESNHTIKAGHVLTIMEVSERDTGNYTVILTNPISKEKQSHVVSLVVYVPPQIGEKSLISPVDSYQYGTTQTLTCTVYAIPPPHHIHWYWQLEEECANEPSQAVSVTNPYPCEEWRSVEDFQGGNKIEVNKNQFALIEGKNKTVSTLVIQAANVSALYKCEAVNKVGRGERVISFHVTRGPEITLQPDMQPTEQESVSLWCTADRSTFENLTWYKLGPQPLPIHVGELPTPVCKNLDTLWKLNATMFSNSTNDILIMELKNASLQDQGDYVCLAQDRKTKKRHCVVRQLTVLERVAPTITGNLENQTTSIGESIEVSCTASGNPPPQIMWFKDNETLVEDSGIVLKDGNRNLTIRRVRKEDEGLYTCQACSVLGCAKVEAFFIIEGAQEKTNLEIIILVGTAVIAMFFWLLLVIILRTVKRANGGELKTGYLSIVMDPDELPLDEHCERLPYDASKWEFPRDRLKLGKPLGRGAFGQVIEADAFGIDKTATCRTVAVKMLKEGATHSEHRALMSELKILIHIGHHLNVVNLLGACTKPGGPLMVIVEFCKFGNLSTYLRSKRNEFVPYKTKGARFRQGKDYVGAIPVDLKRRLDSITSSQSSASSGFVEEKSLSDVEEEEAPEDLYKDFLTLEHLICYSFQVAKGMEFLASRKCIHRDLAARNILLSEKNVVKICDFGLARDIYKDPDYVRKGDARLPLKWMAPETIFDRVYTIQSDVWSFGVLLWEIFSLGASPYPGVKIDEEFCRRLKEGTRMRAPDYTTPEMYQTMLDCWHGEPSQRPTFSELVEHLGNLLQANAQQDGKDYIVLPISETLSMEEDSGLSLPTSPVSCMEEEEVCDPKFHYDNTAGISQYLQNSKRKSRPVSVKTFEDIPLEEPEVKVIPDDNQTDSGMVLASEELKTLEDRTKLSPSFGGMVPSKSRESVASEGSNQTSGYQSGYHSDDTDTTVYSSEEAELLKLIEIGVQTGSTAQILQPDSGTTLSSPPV

| Structure (SMILES) | inhibition [1] | inhibition [2] | inhibition [3] | IC50 [4] [µM] | IC50 [5] [µM] | IC50 [6] [µM] | IC50 [7] [µM] |
| --- | --- | --- | --- | --- | --- | --- | --- |
| COc1ccc(N2Cc3cnc(Nc4ccccc4)nc3N([C@@H]3CC[C@@H](O)C3)C2=O)cc1 (racemic) | Dose-dependent effect | Dose-dependent effect | Dose-dependent effect |  |  |  |  |
| COc1ccc(N2Cc3cnc(Nc4ccccc4)nc3N([C@H]3CC[C@H](O)C3)C2=O)cc1 |  |  |  | 0.015 | 0.037 | 0.033 | 0.365 |
| COc1ccc(N2Cc3cnc(Nc4ccccc4)nc3N([C@@H]3CC[C@@H](O)C3)C2=O)cc1 |  |  |  | 0.012 | 0.035 | 0.028 | 0.239 |
